*1 amine or outer side, *2 acyl side, *3 side chain or, on linkers, in order; H or OH if unused. Where a SMILES comes first, the peptide text is derived from it. Where no end group is shown, it is not given here. Side-chain parts run from the residue outwards. The star is where a group is joined. C20 diacid = O=C(O)CCCCCCCCCCCCCCCCCCC(=O)*; γGlu = O=C(O)[C@H](CCC(=O)[*:2])N[*:1]; PEG2 = NCCOCCOCCC(=O)O
How the values were obtained:
LX2 cells = assay: CCK-8 assay of cell growth; assay type: cell-based, human; conditions: high concentration 64.0 μM
Serum stability analysis = assay type: in vitro ADME
How it was run: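 Peptide (5 mM) was incubated in mouse serum at 37 °C for 0, 0.25, 1, 2, 4, 8, 16 and 24 h. Reactions were quenched with ice-cold acetonitrile, vortexed 10 s and left 1 min. Water containing 1% TFA was then added, the mix was centrifuged at 13,000g for 10 min, and the supernatant was collected for analysis.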

C57BL/6J mice = assay: General observation of mice during peptide treatment; assay type: in vivo, mouse; conditions: CCl4 mice, 250 μg/kg i.p. daily for 4 weeks
How it was run: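 Male C57BL/6J mice (6–8 wk, 20–24 g) received 20% CCl4 in corn oil s.c. (5 mL/kg) every 2 days for 8 weeks, with corn-oil-injected controls. Test compound was given i.p. at 250 μg/kg daily over the last 4 weeks. Appearance, behavior and food intake were observed, and body weight was monitored (n = 5−7).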

FN and COL1α1 = assay: Western blot of FN and COL1α1 in TGF-β-induced LX2 cells; assay type: cell-based, human; conditions: 10 μM
COL1α1 = assay: Western blot of COL1α1; assay type: cell-based, human; conditions: TGF-β-treated LX2 cells, 10 μM, 24 h, Western blot (Figure 4)
α-SMA = assay: Western blot of α-SMA in TGF-β-induced LX2 cells; assay type: cell-based, human; conditions: TGF-β-treated LX2 cells, 10 μM, 24 h, Western blot (Figure 4)
How it was run: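 LX2 human hepatic stellate cells were grown in DMEM with 10% FBS and 1% penicillin-streptomycin at 37 °C, 5% CO2. Cells were induced with TGF-β (10 ng/mL) with or without 10 μM test compound for 24 h. Lysates in RIPA buffer were BCA-quantified, run on SDS-PAGE and transferred to PVDF. Primary antibody was applied overnight at 4 °C, then ECL detection. Densitometry was normalized to GAPDH; n = 3.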

p-ERK = assay: Western blot of p-Erk/Erk in liver, CCl4-induced liver fibrosis model; assay type: in vivo, mouse; conditions: CCl4 mice, 250 μg/kg i.p. daily for 4 weeks
How it was run: (§1)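 Male C57BL/6J mice with CCl4 fibrosis (20% in corn oil s.c., every 2 days, 8 weeks) received test compound 250 μg/kg i.p. daily over the final 4 weeks. Liver tissue was snap-frozen and stored at −80 °C, then lysed in RIPA buffer and BCA-quantified. Samples went through SDS-PAGE and PVDF transfer, overnight primary antibody at 4 °C, and ECL. Phospho-protein densitometry was normalized to GAPDH; n = 5.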

p-Smad3 = assay: Western blot of p-Smad3/Smad3 in liver, CCl4-induced liver fibrosis model; assay type: in vivo, mouse; conditions: CCl4 mice, 250 μg/kg i.p. daily for 4 weeks
How it was run: as §1

[1] = tested on: CCl4-induced liver fibrosis model; assay: Serum ALT, CCl4-induced liver fibrosis model; assay type: in vivo, mouse; conditions: CCl4 mice, 250 μg/kg i.p. daily for 4 weeks
How it was run: (§2)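 CCl4 (20% in corn oil, s.c., every 2 days, 8 weeks) fibrotic male C57BL/6J mice received test compound 250 μg/kg i.p. daily for the last 4 weeks. After the final dose, mice were fasted 9 h and euthanized 8 h later. Blood was drawn retro-orbitally under anesthesia and spun at 1000g for 15 min; serum was stored at −80 °C. ALT or AST was measured by commercial kit; n = 5.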

[2] = tested on: CCl4-induced liver fibrosis model; assay: Serum AST, CCl4-induced liver fibrosis model; assay type: in vivo, mouse; conditions: CCl4 mice, 250 μg/kg i.p. daily for 4 weeks
How it was run: as §2

[3] = tested on: CCl4-induced liver fibrosis model; assay: Hydroxyproline in liver tissue, CCl4-induced liver fibrosis model; assay type: in vivo, mouse; conditions: CCl4 mice, 250 μg/kg i.p. daily for 4 weeks, n = 5
How it was run: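 Liver fibrosis was induced in male C57BL/6J mice (6–8 wk) by s.c. 20% CCl4 in corn oil (5 mL/kg) every 2 days for 8 weeks, with corn-oil controls. Test compound was given at 250 μg/kg i.p. daily for the final 4 weeks. Livers were snap-frozen in liquid nitrogen, kept at −80 °C, and assayed for hydroxyproline; n = 5.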

[4] = tested on: CCl4-induced liver fibrosis model; assay: SOD in liver tissue, CCl4-induced liver fibrosis model; assay type: in vivo, mouse; conditions: CCl4 mice, 250 μg/kg i.p. daily for 4 weeks, n = 5
[5] = tested on: CCl4-induced liver fibrosis model; assay: GSH in liver tissue, CCl4-induced liver fibrosis model; assay type: in vivo, mouse; conditions: CCl4 mice, 250 μg/kg i.p. daily for 4 weeks, n = 5
[6] = tested on: CCl4-induced liver fibrosis model; assay: Liver histology; assay type: in vivo, mouse; conditions: CCl4 mice, 250 μg/kg i.p. daily for 4 weeks
How it was run: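 CCl4 model: male C57BL/6J mice, s.c. 20% CCl4 in corn oil every 2 days for 8 weeks, test compound 250 μg/kg i.p. daily during the last 4 weeks. Livers were fixed in 10% formaldehyde, deparaffinized and rehydrated. Sections got H&E, Sirius red (10 fields at 20× per liver) and IHC for α-SMA and COL1α1. Positive area was quantified excluding large bile ducts and vessels; n = 5.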

## TFGGAPGFPLGS [T6-S]
LX2 cells
  growth of LX2 cells (CCK-8): did not affect the growth
Serum stability analysis; mouse serum, 37 °C, 5 mM peptide, RP-HPLC-MS, 1 h
  peptide detectable by HPLC after incubation in serum: 50%

## TFGKAPGFPLGS [S6]
C57BL/6J mice
  appearance, behavior, food intake, body weight: no abnormalities

## CC(C)C[C@@H]1NC(=O)[C@@H]2CCCN2C(=O)[C@H](Cc2ccccc2)NC(=O)CNC(=O)[C@@H]2CCCN2C(=O)[C@H](C)NC(=O)CNC(=O)CNC(=O)[C@H](Cc2ccccc2)NC(=O)[C@H]([C@@H](C)O)NC(=O)[C@H](CO)NC(=O)CNC1=O [S19] (cyclo(APGFPLGSTFGG))
FN and COL1α1
  effect on expression of FN and COL1α1: diminished the inhibitory impacts

## TFGGAPGFPLGSPLSSVFPR [T6, reference compound]
LX2 cells
  growth of LX2 cells (CCK-8): did not affect the growth

## CC(C)C[C@H](NC(=O)[C@@H]1CCCN1C(=O)[C@H](Cc1ccccc1)NC(=O)CNC(=O)[C@@H]1CCCN1C(=O)[C@H](C)NC(=O)[C@H](CCCCNC(=O)CCOCCOCCNC(=O)CCOCCOCCNC(=O)CC[C@H](NC(=O)CCCCCCCCCCCCCCCCCCC(=O)O)C(=O)O)NC(=O)CNC(=O)[C@H](Cc1ccccc1)NC(=O)[C@@H](N)[C@@H](C)O)C(=O)NCC(=O)N[C@@H](CO)C(N)=O [S6-FA] (H-TFGK([PEG2-PEG2-γGlu-C20 diacid])APGFPLGS-NH2)
COL1α1
  expression of COL1α1: conspicuously decreased
α-SMA
  expression of α-SMA: conspicuously decreased
p-ERK
  phosphorylation of ERK in liver: effectively inhibited
p-Smad3
  phosphorylation of Smad3 in liver: effectively inhibited
[1]
  ALT serum level: remarkably reduced
[2]
  AST serum level: remarkably reduced
[3]
  HYP content in liver tissue: significantly decreased
[4]
  content of SOD in liver tissue versus CCl4 group: significantly higher
[5]
  content of GSH in liver tissue versus CCl4 group: significantly higher
[6]; n = 5
  collagen deposition (Sirius red): more efficacious outcomes in reducing collagen deposition compared to T6-S
[6]; versus control group and T6-S group
  fibrosis markers α-SMA and COL1α1 (IHC): notably lower
C57BL/6J mice
  appearance, behavior, food intake, body weight: no abnormalities
Serum stability analysis; mouse
  half-life at 5 mM: ~24 h
